Bioassay records: PubChem BioAssay, Sanford-Burnham Center for Chemical Genomics
Rows were chosen to be rich in hits. Some 1.7% of all compounds tested hit in one or more screens of this group.
STEP inh: inhibitors of human striatal-enriched phosphatase STEP; inhibition, % at 20 µM; P54829; recombinant STEP, OMFP fluorogenic substrate, fluorescence; 0.25% of 360,000 active;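 active means inhibition at 20 µM, scaled per plate between control wells, above about 37%, limit read from the data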;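 further: 0% = DMSO with enzyme and substrate and 100% = substrate only without enzyme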
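material = STEP tyrosine phosphatase | reagent = fluorogenic phosphatase substrate OMFP at 25 µM final | doses = single compound dose of 20 µM, 1% DMSO final | schedule = 20 min reaction, room temperature, in the dark | measured by = fluorescence, 480/540 nm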
Scp1 inh: Scp-1 (human) phosphatase inhibition; Recombinant Scp1, phosphopeptide, malachite green phosphate absorbance; 0.88% of 340,000 active; AID 493091; Q9GZU7; inhibition, % at 20 µM;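 active means inhibition above about 50% at 20 µM, limit read from the data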;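 further: plate controls were DMSO wells with enzyme for no effect and wells lacking enzyme for full effect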
Target sequence (Q9GZU7 76-261 limits assumed): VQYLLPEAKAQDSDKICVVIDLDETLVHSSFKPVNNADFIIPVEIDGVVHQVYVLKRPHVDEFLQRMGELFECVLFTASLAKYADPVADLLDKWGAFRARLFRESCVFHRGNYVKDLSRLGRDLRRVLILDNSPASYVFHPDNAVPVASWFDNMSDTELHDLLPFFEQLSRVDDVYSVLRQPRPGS
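Material: truncated SCP-1 phosphatase (76-261aa) / Buffer or medium: 50 mM Tris acetate pH 5.5, 0.005% Tween-20, 10 mM MgCl2 / Compound dosing: one concentration, 20 µM, with 1.0% DMSO / Incubation: 45 min room-temperature reaction, 5 min colour, 30 min stabiliser / Detection: colorimetric free-phosphate detection, absorbance 630 nm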
DNMT1 inh: inhibitors of human DNMT1. AID 588458. P26358. inhibition (reported as % activation of signal), % at 10 µM. 0.83% of 360,000 active. DNMT1 molecular beacon, Hinp1I cleavage, fluorescence; in the data active means inhibition above about 50%
SUMO1 PPI mod: SUMO1-SIM interaction modulation; AID 602429; inhibition, % at 20 µM; SUMO1 binding to a labelled peptide, TR-FRET, 1 h; 0.33% of 360,000 active; P63165; in the data active means inhibition above about 37%
Target sequence (P63165 whole entry, looked up): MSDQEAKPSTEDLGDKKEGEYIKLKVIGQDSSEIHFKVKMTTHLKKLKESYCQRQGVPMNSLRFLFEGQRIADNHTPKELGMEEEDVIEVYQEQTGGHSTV
LMPTP inh: LMPTP (human) inhibition; P24666; recombinant LMPTP-A, OMFP fluorogenic substrate, fluorescence intensity; inhibition, % at 20 µM; 0.22% of 360,000 active; AID 651560;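 active means compounds that cut the enzyme signal by at least half of the control window in the single-dose screen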;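 further: plate controls were DMSO wells with enzyme plus substrate for no effect and substrate without enzyme for full effect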
Target sequence (P24666 whole entry, looked up): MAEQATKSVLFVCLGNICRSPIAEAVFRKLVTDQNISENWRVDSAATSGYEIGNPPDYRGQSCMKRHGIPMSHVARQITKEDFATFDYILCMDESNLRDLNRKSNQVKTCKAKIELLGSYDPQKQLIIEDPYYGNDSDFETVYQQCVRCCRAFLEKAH
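Assay system: LMPTP-A, protein tyrosine phosphatase of low molecular weight / Medium: pH 6.0 Bis-Tris buffer with DTT and Triton X-100 / Schedule: 50 min enzyme reaction at room temperature, protected from light / Measured by: endpoint fluorescence intensity from OMFP dephosphorylation / Read-out basis: % inhibition relative to no-enzyme and uninhibited control wells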
Scp1 confirm: confirmation of human Scp-1 phosphatase inhibitors; shares compounds with Scp1 inh; recombinant SCP-1 catalytic domain, phosphate release, malachite green absorbance; inhibition, % at 20 µM; 61% of 2,500 active; AID 540281;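 further: plate controls were DMSO with enzyme for no effect and buffer wells lacking enzyme for full effect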
Scp-1 MG ctr: colorimetric interference in Scp-1 counter-screen. shares compounds with Scp1 inh. 2,500 tested, under 10 active. apparent inhibition (interference), % at 20 µM. Colorimetric interference counterscreen, malachite green absorbance 630 nm. AID 540313;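 further: compounds added after enzyme reaction finished so only phosphate colour detection is probed; plate controls were DMSO wells with completed Scp-1 reaction for no effect and substrate wells lacking enzyme for full effect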
Scp-1 Tm shift: binds human Scp-1, shifting its melting temperature. 25% of 1,500 active. AID 540329. shares compounds with Scp1 inh. Recombinant SCP1, Sypro Orange thermal shift Tm. thermal shift relative to vanadate control, % at 40 µM;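 active means substances whose mean melting-temperature shift, as a percentage of the reference inhibitor's shift, reaches about 5.3%, limit read from the data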;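 further: 0% = Tm of DMSO wells and 100% = Tm with sodium orthovanadate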
Starred values were filed as active, the others as inactive; . = no result shown.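 How the source made its calls, unless noted: active means inhibition of at least 30% at 20 µM; inactive means the rest.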

SMILES | STEP inh | Scp1 inh | DNMT1 inh | SUMO1 PPI mod | LMPTP inh | Scp1 confirm | Scp-1 MG ctr | others
Cc1ccc(NC(=O)CN2C(=O)S/C(=C\c3cc(Cl)c(OCC(=O)O)c(Cl)c3)C2=O)cc1 | 98.1* | 89.5* | 7.8 | 20.2 | 84.8* | 57.4* | -15.1 | Scp-1 Tm shift=-3.9
Cc1cccc(-c2nnc3n2N=C(c2ccc(Br)cc2)CS3)c1 | . | 39.4 | . | . | . | . | .
O=C(CSc1nc2sc3c(c2c(=O)n1-c1ccccc1)CCCC3)N/N=C/c1ccc(C(=O)O)cc1 | 2.2 | 50.7* | -3.4 | -3.7 | 1.2 | 38.5* | -12.9 | Scp-1 Tm shift=-12.5
Cc1ccc2nc(NC(=O)c3ccco3)sc2c1 | -4.7 | -7.5 | -1.1 | 1.0 | 0.2 | . | .
O=C(N/N=C\C=C\c1ccc(Br)cc1)c1ccc2c(c1)OCO2 | 97.8* | 94.9* | 81.4* | 44.6* | 56.6* | 93.5* | -3.5 | Scp-1 Tm shift=-2.6
CCOC(=O)[C@]12CCCC=C1N(Cc1ccccc1)C(=O)[C@H](CC(=O)NCc1cccc(C(F)(F)F)c1)C2 | . | . | . | -4.1 | 2.6 | . | .
COc1cccc2cc(-c3cc(=O)oc4ccc(OCC(C)=O)cc34)oc12 | 0.1 | -6.8 | -7.0 | -26.4 | 2.1 | . | .
COc1ccc(/C=C/C(=O)N(Cc2ccccc2)c2ccccn2)cc1OC | 0.2 | -5.1 | 3.1 | 2.4 | -2.2 | . | .
COc1cccc(C(N)c2nc(-c3csc4ccccc34)cs2)c1 (centres undefined) | 2.6 | . | 6.0 | -4.2 | 1.2 | . | .
Cc1ccc(Cl)cc1NC(=O)Nc1c(C)n(C)n(-c2ccccc2)c1=O | -4.4 | 76.5* | -0.3 | 7.0 | 0.0 | -18.1 | -14.2
O=C(CCN1C(=O)/C(=C/C=C/c2ccccc2)SC1=S)Nc1nccs1 | -1.7 | 8.7 | 4.0 | -3.5 | -0.2 | . | .
CC(=O)Nc1ccc(NC(=O)CSc2nc(N)c(NC(=O)c3ccccc3F)c(=O)[nH]2)cc1 | 1.5 | 52.6* | 15.6 | 18.7 | 8.7 | 48.8* | -1.3 | Scp-1 Tm shift=-20.6
CC(=O)[C@H]1CC[C@@H](c2ccccc2)N(S(=O)(=O)c2ccc(C)cc2)C1 | . | . | . | -3.7 | 0.6 | . | .
O=C(CCCCCCCC(=O)NNC(=O)Nc1ccccc1)NNC(=O)Nc1ccccc1 | 6.3 | 73.5* | 0.2 | -0.3 | 16.3 | 64.8* | -16.2 | Scp-1 Tm shift=-15.2
CC[N+]1(CC)CC2CCC(C)(C1)C2(C)C (centres undefined) | -4.3 | 53.4* | 0.1 | 2.7 | -0.6 | 88.0* | -17.5 | Scp-1 Tm shift=-6.0
CN(c1ccc(C(=O)NCc2cccnc2)cc1)S(=O)(=O)c1ccc(Cl)cc1 | -2.0 | 1.0 | 0.2 | 4.4 | -1.4 | . | .
N#CCCN(/N=C/c1cccnc1)C1=NS(=O)(=O)c2ccccc21 | -1.2 | 3.0 | -3.1 | 8.8 | -0.7 | . | .
Cn1c(NC(=O)Cc2cccc3ccccc23)cc(=O)n(C)c1=O | 0.9 | -12.2 | 2.0 | 2.4 | -0.6 | -20.0 | -26.0
COc1ccc2nc(COC(=O)c3cccs3)c(C(C)=O)[n+]([O-])c2c1 | -0.6 | 102.7* | -3.2 | -25.7 | 0.1 | 0.5 | -16.2
O=c1c2c(nc3cc(-c4ccc(Cl)cc4)[nH]n13)CCS2 | 21.7 | 83.8* | 27.2 | 10.4 | 61.3* | 30.6* | -4.0 | Scp-1 Tm shift=2.5
CN1CCN(C(CNC(=O)C(=O)Nc2ccc3c(c2)OCCO3)c2ccc(F)cc2)CC1 (centres undefined) | -1.3 | -1.1 | -1.9 | -3.9 | 0.1 | . | .
O=C(OCc1cc(=O)n2ccsc2n1)c1ccc(O)cc1O | 1.2 | 3.6 | 16.5 | 3.8 | 0.4 | . | .
CCN(CC)CCNC(=O)c1ccc(NC(=O)C2CCN(c3ncnc4sc(C)c(C)c34)CC2)cc1 | -1.2 | 112.1* | -2.8 | -6.6 | 1.4 | -13.6 | -7.6
CCn1nc(NC(=O)COC)c2cc3cc(C)ccc3nc21 | -3.5 | 33.2 | 2.0 | -20.1 | -0.2 | . | .
O=C(N/N=C/c1ccccc1)c1ccc(-c2ccccc2)cc1 | -2.6 | -1.9 | 1.6 | 6.2 | -1.6 | . | .
